Measurements published in ChEMBL document CHEMBL1152541, “Staurosporine tethered peptide ligands that target cAMP-dependent protein kinase (PKA): optimization and selectivity profiling” (Bioorg Med Chem, 2009).
*1 amine or outer side, *2 acyl side, *3 side chain or, on linkers, in order; H or OH if unused. Where a SMILES comes first, the peptide text is derived from it. Bridges are numbered along the chain shown (N, C = ends). [ ]: non-standard residue; d: D form. The star is where a group is joined. Staurosporine = CO[C@@H]1[C@H](N(C)*)C[C@H]2O[C@]1(C)n1c3ccccc3c3c4c(c5c6ccccc6n2c5c31)C(=O)NC4; Suc = O=C(CCC(=O)[*:2])[*:1]; Dap = NC[C@H](N)C(=O)O; βAla = NCCC(=O)O

Assays:
[1] = molecular target: Cyclin-dependent kinase 7 (Homo sapiens) (UniProt P50613); assay: Binding affinity to human CDK7 at 500 nM by cell-based competition binding assay relative to control in presence of DTT
Cyclin-dependent kinase 7 (Homo sapiens), sequence (P50613 whole entry): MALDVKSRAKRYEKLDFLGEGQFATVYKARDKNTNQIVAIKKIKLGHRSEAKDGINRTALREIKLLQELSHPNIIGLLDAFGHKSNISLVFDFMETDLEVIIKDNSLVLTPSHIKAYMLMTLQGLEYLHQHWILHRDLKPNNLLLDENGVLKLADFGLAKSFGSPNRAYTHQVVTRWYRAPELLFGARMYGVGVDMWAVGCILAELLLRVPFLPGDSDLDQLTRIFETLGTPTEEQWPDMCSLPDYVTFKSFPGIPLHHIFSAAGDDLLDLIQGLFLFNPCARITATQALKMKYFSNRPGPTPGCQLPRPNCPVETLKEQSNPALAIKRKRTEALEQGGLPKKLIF
Summary of the method: (§1)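 Commercial (Ambit) competitive kinase-binding panel of 90 kinases measured the binding profile. Run under reducing conditions of 7.5 mM DTT. Binding is expressed relative to control.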

[2] = molecular target: T1, Serine/threonine-protein kinase Chk1 (Homo sapiens) (UniProt O14757); assay: Binding affinity to human CHEK1 at 500 nM by cell-based competition binding assay relative to control in presence of DTT; summary of the method: as §1
T1 sequence (whole entry): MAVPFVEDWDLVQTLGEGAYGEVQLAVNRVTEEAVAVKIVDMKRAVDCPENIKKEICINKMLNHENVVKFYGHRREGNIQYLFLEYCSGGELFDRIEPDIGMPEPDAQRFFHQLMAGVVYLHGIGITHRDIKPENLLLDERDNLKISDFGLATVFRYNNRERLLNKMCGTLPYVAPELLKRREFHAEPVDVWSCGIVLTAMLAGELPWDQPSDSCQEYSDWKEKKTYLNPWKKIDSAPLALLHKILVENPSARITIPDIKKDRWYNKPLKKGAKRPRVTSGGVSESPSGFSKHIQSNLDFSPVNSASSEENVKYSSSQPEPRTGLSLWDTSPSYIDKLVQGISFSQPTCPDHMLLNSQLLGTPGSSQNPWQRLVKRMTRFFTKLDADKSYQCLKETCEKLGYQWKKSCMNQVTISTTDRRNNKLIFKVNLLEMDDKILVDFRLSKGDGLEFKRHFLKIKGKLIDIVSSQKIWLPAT

[3] = molecular target: Epidermal growth factor receptor (Homo sapiens) (UniProt P00533); assay: Binding affinity to human EGFR at 500 nM by cell-based competition binding assay relative to control in presence of DTT; summary of the method: as §1
[4] = molecular target: Mitogen-activated protein kinase kinase kinase 9 (Homo sapiens) (UniProt P80192); assay: Binding affinity to human MLK1 at 500 nM by cell-based competition binding assay relative to control in presence of DTT
Mitogen-activated protein kinase kinase kinase 9 (Homo sapiens), sequence (P80192 whole entry, looked up): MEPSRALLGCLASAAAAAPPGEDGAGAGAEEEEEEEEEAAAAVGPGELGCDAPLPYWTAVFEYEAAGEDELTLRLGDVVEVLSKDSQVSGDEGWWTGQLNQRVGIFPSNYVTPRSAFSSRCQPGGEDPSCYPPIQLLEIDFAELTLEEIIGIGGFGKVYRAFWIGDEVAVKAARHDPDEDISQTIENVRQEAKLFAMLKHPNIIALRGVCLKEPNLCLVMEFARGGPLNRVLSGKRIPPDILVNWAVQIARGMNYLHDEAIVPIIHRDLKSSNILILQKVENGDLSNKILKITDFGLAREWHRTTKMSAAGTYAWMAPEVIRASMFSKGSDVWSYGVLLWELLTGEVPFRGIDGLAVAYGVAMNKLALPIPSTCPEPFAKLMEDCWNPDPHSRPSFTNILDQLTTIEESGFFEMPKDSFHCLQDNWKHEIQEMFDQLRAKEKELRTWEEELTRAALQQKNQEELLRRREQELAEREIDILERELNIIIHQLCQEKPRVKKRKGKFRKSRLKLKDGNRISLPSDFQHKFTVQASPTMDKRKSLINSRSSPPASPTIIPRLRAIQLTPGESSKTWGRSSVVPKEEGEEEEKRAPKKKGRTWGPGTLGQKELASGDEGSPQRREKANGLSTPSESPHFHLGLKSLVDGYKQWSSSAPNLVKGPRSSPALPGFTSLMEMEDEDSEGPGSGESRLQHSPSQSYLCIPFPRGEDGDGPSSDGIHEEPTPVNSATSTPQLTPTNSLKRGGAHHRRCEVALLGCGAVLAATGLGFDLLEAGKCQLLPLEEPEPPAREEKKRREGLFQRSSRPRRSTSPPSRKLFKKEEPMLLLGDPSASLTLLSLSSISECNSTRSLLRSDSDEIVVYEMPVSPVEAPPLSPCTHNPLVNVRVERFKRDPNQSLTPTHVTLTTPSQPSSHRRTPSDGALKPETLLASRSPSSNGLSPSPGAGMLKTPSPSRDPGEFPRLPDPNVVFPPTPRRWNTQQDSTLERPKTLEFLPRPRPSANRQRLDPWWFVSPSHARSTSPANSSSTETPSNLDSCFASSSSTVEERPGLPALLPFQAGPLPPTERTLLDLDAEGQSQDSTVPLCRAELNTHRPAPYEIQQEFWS

[5] = molecular target: Dual specificity mitogen-activated protein kinase kinase 1 (Homo sapiens) (UniProt Q02750); assay: Binding affinity to human MEK1 at 500 nM by cell-based competition binding assay relative to control in presence of DTT
Dual specificity mitogen-activated protein kinase kinase 1 (Homo sapiens), sequence (Q02750 whole entry): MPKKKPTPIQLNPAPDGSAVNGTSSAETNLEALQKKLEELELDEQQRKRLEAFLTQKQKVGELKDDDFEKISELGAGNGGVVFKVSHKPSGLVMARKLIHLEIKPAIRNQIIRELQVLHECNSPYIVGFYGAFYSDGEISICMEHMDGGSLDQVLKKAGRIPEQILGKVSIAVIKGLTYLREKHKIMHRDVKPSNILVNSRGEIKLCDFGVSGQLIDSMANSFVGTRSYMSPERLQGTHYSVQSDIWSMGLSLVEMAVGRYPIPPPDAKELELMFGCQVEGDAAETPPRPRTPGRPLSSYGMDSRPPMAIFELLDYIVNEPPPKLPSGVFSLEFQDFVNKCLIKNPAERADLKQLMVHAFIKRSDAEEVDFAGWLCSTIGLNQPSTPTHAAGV
Summary of the method: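 Kinase binding profile from a commercial panel of 90 kinases, run as a competitive binding assay. The panel was screened under reducing conditions of 7.5 mM DTT. Signal was compared with the untreated control.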

[6] = molecular target: Macrophage colony-stimulating factor 1 receptor (Homo sapiens) (UniProt P07333); assay: Binding affinity to human CSF1R at 500 nM by cell-based competition binding assay relative to control in presence of DTT; summary of the method: as §1
[7] = molecular target: Receptor tyrosine-protein kinase erbB-2 (Homo sapiens) (UniProt P04626); assay: Binding affinity to human ERBB2 at 200 nM by cell-based competition binding assay relative to control in presence of DTT; summary of the method: as §1
Receptor tyrosine-protein kinase erbB-2 (Homo sapiens), sequence (P04626 whole entry): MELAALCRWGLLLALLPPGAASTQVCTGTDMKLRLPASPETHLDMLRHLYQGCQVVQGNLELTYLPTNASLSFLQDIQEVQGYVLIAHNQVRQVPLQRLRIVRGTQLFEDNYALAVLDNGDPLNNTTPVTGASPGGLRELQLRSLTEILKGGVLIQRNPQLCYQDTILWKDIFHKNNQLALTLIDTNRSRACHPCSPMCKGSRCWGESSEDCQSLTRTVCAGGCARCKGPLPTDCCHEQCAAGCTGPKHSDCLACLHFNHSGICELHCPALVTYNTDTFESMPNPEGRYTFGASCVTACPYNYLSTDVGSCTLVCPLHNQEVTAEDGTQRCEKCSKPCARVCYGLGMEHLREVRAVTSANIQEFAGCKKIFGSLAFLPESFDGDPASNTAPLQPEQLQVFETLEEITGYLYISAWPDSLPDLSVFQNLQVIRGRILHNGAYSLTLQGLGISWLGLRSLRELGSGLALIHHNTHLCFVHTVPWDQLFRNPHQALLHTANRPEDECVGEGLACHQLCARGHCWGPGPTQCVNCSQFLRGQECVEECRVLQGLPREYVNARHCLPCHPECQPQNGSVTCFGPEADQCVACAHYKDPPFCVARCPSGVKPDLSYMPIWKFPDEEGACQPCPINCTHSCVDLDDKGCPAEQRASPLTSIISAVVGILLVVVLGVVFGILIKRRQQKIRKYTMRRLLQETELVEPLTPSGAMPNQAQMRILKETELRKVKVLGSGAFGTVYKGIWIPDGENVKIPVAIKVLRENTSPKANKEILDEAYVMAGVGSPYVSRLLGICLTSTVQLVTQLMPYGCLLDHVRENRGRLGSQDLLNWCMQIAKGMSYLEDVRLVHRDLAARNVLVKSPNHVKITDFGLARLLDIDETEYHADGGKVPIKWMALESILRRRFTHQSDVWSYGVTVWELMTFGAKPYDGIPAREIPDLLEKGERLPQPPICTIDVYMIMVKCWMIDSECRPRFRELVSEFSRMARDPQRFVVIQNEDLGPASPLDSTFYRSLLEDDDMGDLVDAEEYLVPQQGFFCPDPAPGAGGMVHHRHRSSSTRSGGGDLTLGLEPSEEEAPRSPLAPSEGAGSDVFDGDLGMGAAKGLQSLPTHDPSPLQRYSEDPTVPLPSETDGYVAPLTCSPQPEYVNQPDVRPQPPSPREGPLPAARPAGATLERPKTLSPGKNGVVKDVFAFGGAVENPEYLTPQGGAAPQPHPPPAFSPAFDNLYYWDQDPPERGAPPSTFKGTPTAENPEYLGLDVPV

[8] = molecular target: Platelet-derived growth factor receptor alpha (Homo sapiens) (UniProt P16234); assay: Binding affinity to human PDGFRalpha at 200 nM by cell-based competition binding assay relative to control in presence of DTT
[9] = molecular target: MAP kinase-interacting serine/threonine-protein kinase 1 (Homo sapiens) (UniProt Q9BUB5); assay: Binding affinity to human MKNK1 at 200 nM by cell-based competition binding assay relative to control in presence of DTT
MAP kinase-interacting serine/threonine-protein kinase 1 (Homo sapiens), sequence (Q9BUB5 whole entry, looked up): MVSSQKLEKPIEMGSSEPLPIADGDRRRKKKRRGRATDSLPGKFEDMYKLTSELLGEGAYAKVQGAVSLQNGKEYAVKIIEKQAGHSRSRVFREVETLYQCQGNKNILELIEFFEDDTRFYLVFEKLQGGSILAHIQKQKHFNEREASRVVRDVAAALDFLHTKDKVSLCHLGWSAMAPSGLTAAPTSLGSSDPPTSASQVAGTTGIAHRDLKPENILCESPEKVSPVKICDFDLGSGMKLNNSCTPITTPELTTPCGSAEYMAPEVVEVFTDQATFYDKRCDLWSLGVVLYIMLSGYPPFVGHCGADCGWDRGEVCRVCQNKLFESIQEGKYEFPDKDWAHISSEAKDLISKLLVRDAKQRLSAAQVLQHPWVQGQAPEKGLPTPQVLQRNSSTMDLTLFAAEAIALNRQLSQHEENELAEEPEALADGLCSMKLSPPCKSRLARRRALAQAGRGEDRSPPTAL

[10] = molecular target: Glycogen synthase kinase-3 beta (Homo sapiens) (UniProt P49841); assay: Binding affinity to human GSK3-beta at 200 nM by cell-based competition binding assay relative to control in presence of DTT; summary of the method: as §1
Glycogen synthase kinase-3 beta (Homo sapiens), sequence (P49841 whole entry, looked up): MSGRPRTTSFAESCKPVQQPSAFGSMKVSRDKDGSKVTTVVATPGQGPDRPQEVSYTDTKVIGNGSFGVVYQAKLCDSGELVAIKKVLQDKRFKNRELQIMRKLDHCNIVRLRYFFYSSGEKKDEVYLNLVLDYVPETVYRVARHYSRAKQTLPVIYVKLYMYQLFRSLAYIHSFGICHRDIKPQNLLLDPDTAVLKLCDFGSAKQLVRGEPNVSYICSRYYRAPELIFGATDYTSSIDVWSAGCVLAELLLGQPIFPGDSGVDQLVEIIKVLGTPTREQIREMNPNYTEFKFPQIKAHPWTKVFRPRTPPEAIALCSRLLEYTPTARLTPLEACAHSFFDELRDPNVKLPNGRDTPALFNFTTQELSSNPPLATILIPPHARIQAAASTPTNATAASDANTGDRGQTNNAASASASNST

[11] = tested on: Tyrosine-protein kinase ABL1 (Homo sapiens), P00519 [T315I]; assay: Binding affinity to human ABL1 T315I mutant at 200 nM by cell-based competition binding assay relative to control in presence of DTT
Summary of the method: (§2)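 Kinase binding profiling ran on a commercial (Ambit) competitive binding screen against a panel of 90 kinases. The screen used reducing conditions with 7.5 mM DTT. To withstand the DTT, the bivalent ligand was tested as its amide isostere, with the disulfide replaced. A staurosporine derivative carrying a 3 β-alanine linker was run as the reference compound.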

[12] = molecular target: Serine/threonine-protein kinase pim-2 (Homo sapiens) (UniProt Q9P1W9); assay: Binding affinity to human PIM2 at 200 nM by cell-based competition binding assay relative to control in presence of DTT
Serine/threonine-protein kinase pim-2 (Homo sapiens), sequence (Q9P1W9 whole entry, looked up): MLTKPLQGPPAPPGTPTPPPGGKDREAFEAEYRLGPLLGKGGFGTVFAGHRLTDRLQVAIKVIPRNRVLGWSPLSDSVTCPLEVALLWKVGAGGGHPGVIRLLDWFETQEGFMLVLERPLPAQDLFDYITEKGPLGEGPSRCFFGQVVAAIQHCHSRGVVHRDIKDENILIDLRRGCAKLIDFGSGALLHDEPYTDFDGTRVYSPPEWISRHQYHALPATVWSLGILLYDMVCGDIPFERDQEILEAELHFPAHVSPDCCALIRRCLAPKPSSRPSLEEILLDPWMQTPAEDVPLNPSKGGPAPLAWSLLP

[13] = molecular target: Mitogen-activated protein kinase kinase kinase 9 (Homo sapiens) (UniProt P80192); assay: Binding affinity to human MLK1 at 200 nM by cell-based competition binding assay relative to control in presence of DTT
[14] = molecular target: Mitogen-activated protein kinase 14 (Homo sapiens) (UniProt Q16539); assay: Binding affinity to human p38alpha at 200 nM by cell-based competition binding assay relative to control in presence of DTT
Mitogen-activated protein kinase 14 (Homo sapiens), sequence (Q16539 whole entry): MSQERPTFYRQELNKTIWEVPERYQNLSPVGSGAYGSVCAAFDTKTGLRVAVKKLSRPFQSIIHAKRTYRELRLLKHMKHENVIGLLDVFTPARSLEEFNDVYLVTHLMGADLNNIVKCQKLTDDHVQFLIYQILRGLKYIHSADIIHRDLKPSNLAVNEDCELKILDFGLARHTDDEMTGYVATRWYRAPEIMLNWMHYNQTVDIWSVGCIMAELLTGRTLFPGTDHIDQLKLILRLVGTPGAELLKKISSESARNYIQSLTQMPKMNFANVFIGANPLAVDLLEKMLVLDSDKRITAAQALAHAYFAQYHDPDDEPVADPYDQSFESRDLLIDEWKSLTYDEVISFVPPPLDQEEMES

[15] = molecular target: Cyclin-dependent kinase 2 (Homo sapiens) (UniProt P24941); assay: Binding affinity to human CDK2 at 200 nM by cell-based competition binding assay relative to control in presence of DTT; summary of the method: as §2
[16] = molecular target: Mitogen-activated protein kinase kinase kinase 4 (Homo sapiens) (UniProt Q9Y6R4); assay: Binding affinity to human MAP3K4 at 50 nM by cell-based competition binding assay relative to control in presence of DTT
Summary of the method: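 Competition binding screen (Ambit) across a panel of 90 kinases, scoring test ligand displacement of each kinase's binding relative to control. The screen ran under reducing conditions with 7.5 mM DTT.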

[17] = molecular target: T2, TGF-beta receptor type-1 (Homo sapiens) (UniProt P36897); assay: Binding affinity to human TGFBR1 at 50 nM by cell-based competition binding assay relative to control in presence of DTT
T2 sequence (whole entry): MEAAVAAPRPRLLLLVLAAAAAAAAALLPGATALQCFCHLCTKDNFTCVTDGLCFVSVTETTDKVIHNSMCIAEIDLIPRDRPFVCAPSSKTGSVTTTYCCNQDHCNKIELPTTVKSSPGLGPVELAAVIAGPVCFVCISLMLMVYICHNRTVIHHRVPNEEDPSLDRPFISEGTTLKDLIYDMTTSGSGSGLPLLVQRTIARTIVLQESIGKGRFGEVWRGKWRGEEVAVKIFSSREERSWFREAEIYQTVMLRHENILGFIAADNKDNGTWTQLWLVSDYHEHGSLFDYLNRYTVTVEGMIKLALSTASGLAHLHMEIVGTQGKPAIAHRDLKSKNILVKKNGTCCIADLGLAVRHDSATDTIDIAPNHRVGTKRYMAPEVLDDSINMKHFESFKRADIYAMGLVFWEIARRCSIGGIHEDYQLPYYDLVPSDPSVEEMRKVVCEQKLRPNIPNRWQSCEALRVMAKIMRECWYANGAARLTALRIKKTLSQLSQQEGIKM

[18] = molecular target: T1, Serine/threonine-protein kinase Chk1 (Homo sapiens); assay: Binding affinity to human CHEK1 at 50 nM by cell-based competition binding assay relative to control in presence of DTT; summary of the method: as §1
[19] = molecular target: Casein kinase I isoform delta (Homo sapiens) (UniProt P48730); assay: Binding affinity to human CSNK1D at 50 nM by cell-based competition binding assay relative to control in presence of DTT; summary of the method: as §1

For `CO[C@@H]1[C@H](N(C)C(=O)CCC(=O)NCCC(=O)NCCC(=O)NCCC(N)=O)C[C@H]2O[C@]1(C)n1c3ccccc3c3c4c(c5c6ccccc6n2c5c31)C(=O)NC4`, the Activity [1] was 100%, the Activity [2] was 54% and the Activity [3] was 54%. It also gave an Activity [4] of 0.55%, an Activity [5] of 100% and an Activity [6] of 22%.

`CO[C@@H]1[C@H](N(C)C(=O)CCC(=O)NCCC(=O)NCCC(=O)NCCC(=O)NCCC(=O)NCCC(=O)NCCC(=O)NCCC(=O)N[C@H]2CSSC[C@@H](C(=O)NCC(N)=O)NC(=O)CNC(=O)[C@H](Cc3ccccc3)NC(=O)[C@H](C(C)C)NC(=O)[C@H](CCCNC(=N)N)NC(=O)[C@H](Cc3ccccc3)NC(=O)[C@H](C(C)C)NC2=O)C[C@H]2O[C@]1(C)n1c3ccccc3c3c4c(c5c6ccccc6n2c5c31)C(=O)NC4` ({Staurosporine-Suc-βAla-βAla-βAla-βAla-βAla-βAla-βAla}-CVFRVFGCG-NH2; disulfide 1-8) showed an Activity [7] of 100%, an Activity [8] of 41% and an Activity [9] of 96%. The Activity [10] was 100%, the Activity [11] was 78% and the Activity [12] was 100%. The Activity [13] was 0.65%, the Activity [14] was 89% and the Activity [15] was 100%.

In the case of `CO[C@@H]1[C@H](N(C)C(=O)CCC(=O)NCCC(=O)NCCC(=O)NCCC(=O)NCCC(=O)NCCC(=O)NCCC(=O)NCCC(=O)N[C@H]2CNC(=O)C[C@@H](C(N)=O)NC(=O)CNC(=O)[C@H](Cc3ccccc3)NC(=O)[C@H](C(C)C)NC(=O)[C@H](CCCNC(=N)N)NC(=O)[C@H](Cc3ccccc3)NC(=O)[C@H](C(C)C)NC2=O)C[C@H]2O[C@]1(C)n1c3ccccc3c3c4c(c5c6ccccc6n2c5c31)C(=O)NC4` ({Staurosporine-Suc-βAla-βAla-βAla-βAla-βAla-βAla-βAla}-[Dap]VFRVFGD-NH2; lactam 1-8), the Activity [16] is reported as 96%, the Activity [17] is reported as 100% and the Activity [18] is reported as 91%. For the same compound, the Activity [19] was 100%.
